Source: ChEMBL document CHEMBL1146349, “Endomorphin-1 analogs with enhanced metabolic stability and systemic analgesic activity: design, synthesis, and pharmacological characterization” (Bioorg Med Chem, 2007)
pIC50, pKi: −log10 of the molar value. Calls of active or inactive are those of the source.

What was measured:
Mu-type opioid receptor [1] = target: Mu-type opioid receptor (Rattus norvegicus, UniProt P33535); assay: Binding affinity to mu opioid receptor in rat brain synaptosome membrane by radioligand binding assay; type: cell membranes
Sequence of Mu-type opioid receptor (Rattus norvegicus, UniProt P33535) (P33535 whole entry): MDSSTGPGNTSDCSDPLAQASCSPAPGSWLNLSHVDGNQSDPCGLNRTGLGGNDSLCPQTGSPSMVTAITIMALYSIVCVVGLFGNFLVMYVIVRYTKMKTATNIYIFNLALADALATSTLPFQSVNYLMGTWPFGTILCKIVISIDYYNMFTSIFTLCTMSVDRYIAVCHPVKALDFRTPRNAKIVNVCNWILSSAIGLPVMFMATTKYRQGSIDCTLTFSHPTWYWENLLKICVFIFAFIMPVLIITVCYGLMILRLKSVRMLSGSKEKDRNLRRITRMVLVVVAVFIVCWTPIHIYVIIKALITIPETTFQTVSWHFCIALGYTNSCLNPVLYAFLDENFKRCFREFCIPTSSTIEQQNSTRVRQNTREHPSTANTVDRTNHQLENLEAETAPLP
Method in brief: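 Competition vs [3H]Tyr-D-Ala-Gly-MePhe-Gly-ol (DAMGO-type mu ligand) 0.5 nM, 1 h, on rat brain synaptosomal membranes (300–500 µg/mL protein) in 50 mM Tris–HCl pH 7.4; nonspecific binding with 10 µM naloxone; duplicates, repeated at least three times.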

[2] = Half life in mouse serum; type: ADME, cell-free
Method in brief: (§1)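 Peptides at 500 µM final in 15% mouse brain homogenate (washed) or 100% mouse serum, 2.3 mg/mL protein, 50 mM Tris pH 7.4, 37 °C; sampled 0–300 min in triplicate; stopped with acetonitrile, acidified, centrifuged, remaining peptide by RP-HPLC.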

[3] = target: Delta-type opioid receptor (Rattus norvegicus, UniProt P33533); assay: Binding affinity to delta opioid receptor in rat brain synaptosome membrane by radioligand binding assay; type: cell membranes
Sequence of Delta-type opioid receptor (Rattus norvegicus, UniProt P33533) (P33533 whole entry): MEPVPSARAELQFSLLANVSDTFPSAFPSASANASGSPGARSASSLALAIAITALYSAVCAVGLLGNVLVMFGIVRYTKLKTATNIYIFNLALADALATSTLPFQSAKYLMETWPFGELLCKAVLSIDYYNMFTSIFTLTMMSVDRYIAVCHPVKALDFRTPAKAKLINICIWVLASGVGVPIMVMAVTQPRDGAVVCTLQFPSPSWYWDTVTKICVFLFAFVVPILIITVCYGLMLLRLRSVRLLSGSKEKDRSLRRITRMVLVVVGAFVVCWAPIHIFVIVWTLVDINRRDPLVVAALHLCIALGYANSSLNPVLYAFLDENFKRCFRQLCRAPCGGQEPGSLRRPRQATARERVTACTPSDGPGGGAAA
Method in brief: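 Displacement of [3H]Tyr-c[D-Pen-Gly-Phe-D-Pen]-OH 1 nM, 3 h incubation, rat brain synaptosomal membranes (300–500 µg/mL protein), 50 mM Tris–HCl pH 7.4; 10 µM naloxone defines nonspecific binding; duplicate assays, at least three repeats.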

[4] = target: Delta-type opioid receptor (Mus musculus, UniProt P32300); assay: Agonist activity at delta opioid receptor in mouse vas deferens assessed as inhibition of electrically-induced twitches; type: functional, tissue-based
Sequence of Delta-type opioid receptor (Mus musculus, UniProt P32300) (P32300 whole entry): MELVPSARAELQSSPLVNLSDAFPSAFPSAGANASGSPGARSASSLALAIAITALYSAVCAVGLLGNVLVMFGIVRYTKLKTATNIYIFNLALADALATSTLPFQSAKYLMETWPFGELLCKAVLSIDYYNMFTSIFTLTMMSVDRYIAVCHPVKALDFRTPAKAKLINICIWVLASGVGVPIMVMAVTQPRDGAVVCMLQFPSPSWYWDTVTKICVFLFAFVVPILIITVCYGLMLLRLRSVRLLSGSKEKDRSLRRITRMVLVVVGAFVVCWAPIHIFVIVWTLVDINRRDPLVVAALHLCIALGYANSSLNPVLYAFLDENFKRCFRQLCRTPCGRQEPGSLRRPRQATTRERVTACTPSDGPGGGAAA
Method in brief: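 MVD: paired rectangular pulses (1-ms width, 100-ms apart, 9 V/cm, supramaximal) every 10 s; isometric twitch recording; dose–response curves, IC50 read graphically; mean of five to eight measurements.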

Mus musculus = assay: Antinociceptive activity in mouse at 30 mg/kg, sc by tail flick test; type: functional, organism-based; design: dose 30 mg/kg
Method in brief: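 Mice given 30 mg/kg sc (100 µL); 50 °C warm-water tail-flick, baseline responders under 5 s kept, 10 s cut-off; latencies at 5–60 min post-dose; %MPE = 100·(TL−CL)/(10−CL); saline control; six to eight mice per group, mean with SEM.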

[5] = Distribution coefficient, log D in octanol and […] at pH 7.4; type: physicochemical
Method in brief: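 Shake-flask: 50 µg peptide in pre-equilibrated 0.05 M Hepes/0.1 M NaCl pH 7.4 with octanol, vortexed 2 min, centrifuged; both phases quantified by RP-HPLC; D = octanol/buffer ratio; triplicate.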

[6] = Half life in mouse brain; type: ADME, tissue-based; method in brief: as §1
Mu-type opioid receptor [7] = target: Mu-type opioid receptor (Cavia porcellus, UniProt P97266); assay: Agonist activity at mu opioid receptor in guinea pig ileum assessed as inhibition of electrically-induced twitches; type: functional, tissue-based
Sequence of Mu-type opioid receptor (Cavia porcellus, UniProt P97266) (P97266 whole entry): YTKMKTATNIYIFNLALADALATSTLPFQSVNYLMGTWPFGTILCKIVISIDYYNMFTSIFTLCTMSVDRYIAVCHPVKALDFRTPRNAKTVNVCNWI
Method in brief: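 GPI: twitches evoked at 0.1 Hz, 50 V, 0.5-ms pulse width; isometric recording; dose–response curves with IC50 derived graphically; arithmetic mean of five to eight measurements.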

[8] = Protein binding to BSA; type: ADME, Bos taurus; details: cattle, isolated protein
Method in brief: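 Peptides in mammalian Ringer's solution with 10 g/L BSA and 3.9% dextran, pH 7.4, 37 °C; ultrafiltration (30 kDa cut-off, 2000g, 10 min); total and free peptide by RP-HPLC; % bound = (T−F)/T×100; triplicate.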

With COc1ccc(C[C@H](NC(=N)N)C(=O)N2CCC[C@@H]2C(=O)NCC(=O)N[C@@H](Cc2c[nH]c3ccccc23)C(=O)N[C@@H](Cc2ccc(Cl)cc2)C(N)=O)cc1 the pKi (Mu-type opioid receptor [1]) was 6.04, the half-life [2] was 3.6 h and the pKi [3] was 5.83. The pIC50 [4] was under 5.00, the Activity (Mus musculus) was “Active” and the logD [5] was 1.64. The half-life [6] was 6.82 h, the pIC50 (Mu-type opioid receptor [7]) was under 6.00 and the Activity [8] was 62.52%.

COc1ccc(C[C@H](N=C(N)N)C(=O)N2CCC[C@@H]2C(=O)NCC(=O)N[C@@H](Cc2c[nH]c3ccccc23)C(=O)N[C@@H](Cc2ccccc2)C(N)=O)cc1 showed a pKi (Mu-type opioid receptor [1]) of 5.97, a half-life [2] of 2.75 h and a pKi [3] of under 5.00. It also gave a pIC50 [4] of under 5.00, a logD [5] of 0.78 and a half-life [6] of 7.45 h. The pIC50 (Mu-type opioid receptor [7]) was under 6.00 and the Activity [8] was 45.15%.

With COc1ccc(C[C@H](N=C(N)N)C(=O)N2CCC[C@H]2C(=O)N[C@@H](Cc2c[nH]c3ccccc23)C(=O)N[C@@H](Cc2ccccc2)C(N)=O)cc1 the pKi (Mu-type opioid receptor [1]) was 6.10, the half-life [2] was 0.522 h and the pKi [3] was 5.32. It also gave a pIC50 [4] of 5.87, a logD [5] of 0.21 and a half-life [6] of 4.3 h. The pIC50 (Mu-type opioid receptor [7]) was 6.01 and the Activity [8] was 40.58%.

Work on COc1ccc(C[C@H](N=C(N)N)C(=O)N2CCC[C@H]2C(=O)N[C@@H](Cc2c[nH]c3ccccc23)C(=O)N[C@@H](Cc2ccc(Cl)cc2)C(N)=O)cc1 yielded a pKi (Mu-type opioid receptor [1]) of 6.27, a half-life [2] of 0.803 h and a pKi [3] of 5.86. The pIC50 [4] was 5.89, the logD [5] was 1.33 and the half-life [6] was 3.17 h. For the same compound, the pIC50 (Mu-type opioid receptor [7]) was 6.07 and the Activity [8] was 65.57%.
